Screening results as filed in PubChem BioAssay.
HCT116 PTEN-null – growth suppression of PTEN-null HCT116, primary screen, cell-based, CellTiter-Glo. viability, % at 10 µM. AID 827, 2007. 1.2% of 140,000 active. HCT116 PTEN-null viability, 60 h; hits give low values;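 active = viability at or below a set limit, 4 SD under the median of all tested compounds, cut at about 3.7% in these data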;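 also: PTEN knockout HCT116 line with beta catenin targeted HCT116 as companion control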
H69AR growth 86K – proliferation blockers of H69AR lung cancer cells, primary screen, cell-based, human, 86K library. H69AR lung tumor viability, ATP luminescence, 72 h; hits give low values. viability, % at 10 µM. 6% of 85,000 active. AID 598, 2007;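 active = viability at or below 40%; inactive = viability above 40%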;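 also: multidrug resistant small cell line overexpressing MRP-1 efflux transporter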
bCat KO growth – primary screen for growth suppressors in beta-catenin knockout HCT116 cells (colon tumor, human) | HCT116 beta-catenin knockout viability, CellTiter-Glo, 60 h; hits give low values | viability, % at 10 µM | 1.5% of 140,000 active;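 active = viability at or under a set limit, the compound median less 4 SD, cut at about 6% in these data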
Lung fibro prol – antiproliferative effect on LL 47 fibroblasts – human, LL 47 cells, CellTiter-Glo luminescence, primary screen; LL 47 human lung fibroblast viability, ATP luminescence; hits give low values; viability, % at 10 µM; 1.1% of 85,000 active;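 active = viability at or below 50% in the single dose screen; inactive = viability above 50%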;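 also: compound exposure lasted 72 h before the ATP readout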
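Test system: LL 47 human lung fibroblasts; Quantity: 1,150 cells/well; Buffer or medium: IMEM plus 15% FBS; Dosing: tenfold compound dosing solution, DMSO at 0.1%; Timing: overnight cell rest, 72 h compound treatment at 37 °C; Detection: ATP-based CellTiter-Glo luminescent readout; Read-out basis: viability percentage against median untreated-cell control; Controls: cell-only wells, no compound.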
HUVEC inhibit – inhibitors of HUVEC proliferation, primary screen, cell-based, 384-well. CellTiter-Glo luminescence, 72 h; hits give low values. viability, % at 10 µM (by protocol). 1.1% of 86,000 active;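 active = viability at or below 30%; inactive = viability above 30%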
Large screens that a line does not name were inactive. This is one part of a sample in which hits are shown more often than they occur.

COc1ccccc1-c1nnc2n1N=C(C(C)(C)C)CS2	none
O=c1c2c([nH]c3ccc(Br)cc13)CCCC2	none (no result: HCT116 PTEN-null, bCat KO growth)
Cc1ccc(-n2nc(C)c3c2OC(N)=C(C#N)C3c2cccs2)cc1 (centres undefined)	none
Cc1ccc(C(=O)Nc2ccc(Cl)cn2)cc1	H69AR growth 86K 24.5
CCOC(=O)c1nnc(-c2ccccc2)nc1Sc1ccccc1Cl	H69AR growth 86K 0.6
CCCCCCCCOC(=O)C(NC(=O)CCC(=O)Nc1ccc(S(N)(=O)=O)cc1)C(O)c1ccccc1 (centres undefined)	none
COCCn1c(=NC(=O)c2nc3ccccc3s2)sc2cc(S(C)(=O)=O)ccc21	none (no result: H69AR growth 86K, Lung fibro prol, HUVEC inhibit)
O=C(CSc1ccc2nnc(-c3ccc(Cl)cc3)n2n1)N1CCCc2ccccc21	HCT116 PTEN-null 2.2, bCat KO growth 2.4 (no result: H69AR growth 86K, Lung fibro prol, HUVEC inhibit)
CCN1/C(=C/c2ccc3ccccc3[n+]2CC)C=Cc2ccccc21	HCT116 PTEN-null 1.5, H69AR growth 86K 2.2, bCat KO growth 1.8, Lung fibro prol 18
O=C(NCCN1CCOCC1)c1ccc(CS(=O)(=O)c2ccc(Br)cc2)o1	none (no result: HCT116 PTEN-null, bCat KO growth)
Cc1ccc(-n2c(SCC(=O)NCc3ccco3)nc3sc(C)c(C)c3c2=O)cc1	H69AR growth 86K 36
Cc1ccc(C(C[N+](=O)[O-])n2nc(C)cc2C)cc1 (centres undefined)	HCT116 PTEN-null 1.9, bCat KO growth 3.9 (no result: H69AR growth 86K, Lung fibro prol, HUVEC inhibit)
O=C1OC(Nc2ccc3c(c2)OCO3)c2ccccc21 (centres undefined)	H69AR growth 86K 16, Lung fibro prol 49
CCCC(=O)NC(c1cccs1)c1cc([N+](=O)[O-])c2cccnc2c1O (centres undefined)	bCat KO growth 5.5 (no result: H69AR growth 86K, Lung fibro prol, HUVEC inhibit)
N#Cc1c(-c2ccc(Br)cc2)cc(-c2cccnc2)nc1N	none (no result: H69AR growth 86K, Lung fibro prol, HUVEC inhibit)
CCOC(=O)C1=C(CC)Nc2ccccc2N=C1NC(=O)Nc1ccc(Cl)c(Cl)c1	HCT116 PTEN-null 2.6, bCat KO growth 2.6 (no result: H69AR growth 86K, Lung fibro prol, HUVEC inhibit)
Cc1ccc2c(c1)nnn2C1CCN(S(=O)(=O)c2ccc(C(=O)N3C(C)CCCC3C)cc2)CC1 (centres undefined)	H69AR growth 86K 20.9
CCOC(=O)C1=C(C)N=c2s/c(=C\c3ccc(OC(C)=O)c(OCC)c3)c(=O)n2C1/C=C/c1ccccc1 (centres undefined)	none (no result: H69AR growth 86K, Lung fibro prol, HUVEC inhibit)
CCOc1cc(/C=N/N=C(\N)c2nonc2N)cc(Br)c1OCc1cccc2ccccc12	H69AR growth 86K 13, Lung fibro prol 41, HUVEC inhibit 7.5
CO/N=C/NC(=O)c1c(OC)ccnc1Oc1ccc(F)cc1	none (no result: H69AR growth 86K, Lung fibro prol, HUVEC inhibit)
COc1cccc(-c2nn(C)c3sc(C(=O)NCc4ccco4)cc23)c1	none
Fc1cc(NCc2ccccc2)nc(NCc2ccccc2)n1	none (no result: H69AR growth 86K, Lung fibro prol, HUVEC inhibit)
O=C(NCCN1CCNCC1)c1ccccn1	none (no result: H69AR growth 86K)
C1CCC(C(CC2CCCCN2)C2CCCCC2)CC1 (centres undefined)	HCT116 PTEN-null 2.2, H69AR growth 86K 1.3, bCat KO growth 1.5, Lung fibro prol 1.8, HUVEC inhibit 1.6
Cc1ccc(-c2cc(C(F)F)n3ncc(C(=O)Nc4c(C)nn(Cc5ccccc5Cl)c4C)c3n2)cc1	HCT116 PTEN-null 1.4, bCat KO growth 2.4 (no result: H69AR growth 86K, Lung fibro prol, HUVEC inhibit)
C/C=C/C(=O)OCC(=O)Nc1nc2ccc(C)cc2s1	H69AR growth 86K 29
Cc1cc(NC(=O)CN2C(=O)NC(C)(c3ccc(OC(F)F)cc3)C2=O)no1 (centres undefined)	none
CCN(CC)CCNC(=O)c1c(C)oc2cc(Br)c(OC)cc12	none
CC(=O)N/C(=C/c1ccccc1)C(=O)NCCO	none (no result: H69AR growth 86K, Lung fibro prol, HUVEC inhibit)
COc1cc(/C=C(\C#N)c2nc3ccccc3[nH]2)cc(Br)c1OCc1ccc(F)cc1	HCT116 PTEN-null 2.1, bCat KO growth 2.1 (no result: H69AR growth 86K, Lung fibro prol, HUVEC inhibit)
COCCN1C(=O)C(O)=C(C(C)=O)C1c1ccc(OC)c(OC)c1 (centres undefined)	none
Cc1ccc(Cl)cc1N1CCN(C(=O)Cc2cn(C)c3ccccc23)CC1	H69AR growth 86K 34
COc1ccc(S(=O)(=O)Nc2ccc(O)c(Sc3ncn[nH]3)c2)cc1	none
CC(C)CSc1ncnc2c1oc1nc3c(cc12)COC(C)(C)C3	none
CCCOC(=O)Nc1ccc(C(N)=O)cc1	none
N#Cc1c(N)oc(-c2ccc3c(c2)OCO3)c1-c1ccc2c(c1)OCO2	H69AR growth 86K 22
Cc1ccc(-n2nc(C)c(NS(=O)(=O)c3ccccc3)c2C)cc1C	none
CCN(CC)CCCNc1nc2cc(OC)c(OC)cc2c2nc(-c3cccnc3)nn12	HCT116 PTEN-null 1.6, bCat KO growth 1.7
Cc1cccc(/C=c2\s/c(=C\C(=O)C(C)(C)C)[nH]c2=O)c1	H69AR growth 86K 6.8
O=C(CSc1nnc2n1CCCN2C(=S)Nc1ccc(Cl)cc1)c1ccccc1	H69AR growth 86K 26.1
CC(C)c1[nH]nc2c1C(c1cccs1)C(C#N)=C(N)O2 (centres undefined)	H69AR growth 86K 39.8
Cc1cc(C(=O)Nc2cc(C)n(Cc3ccc(Cl)cc3)n2)no1	none
Cc1c(C#N)c2ccccc2n1CC(=O)N1CCCC1	none
CCCOc1ccc(CNC(=S)N/N=C/c2ccc([N+](=O)[O-])cc2)cc1	none
Cc1cc(Nc2ccc(Cl)cc2)nc(NCc2ccccc2)n1	HCT116 PTEN-null 1.4, bCat KO growth 1.1 (no result: H69AR growth 86K, Lung fibro prol, HUVEC inhibit)
COc1ccc(C2=Nn3c(nnc3-c3ccc(OC)cc3)SC2)cc1	H69AR growth 86K 22, Lung fibro prol 42
CCCC(=O)N1c2ccccc2C(=C2SC(C(=O)OC)=C(C(=O)OC)S2)C(=S)C1(C)C	H69AR growth 86K 24
CCn1c(=O)cc(SCC(=O)Nc2ccc(Cl)cc2)c2ccccc21	H69AR growth 86K 17
COc1ccccc1-c1cc(C(=O)Nc2cc(C)n(Cc3ccc(Cl)cc3)n2)no1	H69AR growth 86K 5.4
COc1cccc(OCC(=O)Nc2c(C(=O)Nc3ccc(OC)cc3OC)oc3ccccc23)c1	H69AR growth 86K 21 (no result: HCT116 PTEN-null, bCat KO growth)
CC(C)(C)NC(=O)Cn1c(-c2nonc2N)nc2ccccc21	none
S=C(Nc1ccc(Cl)c(Cl)c1)NC1CCCCC1	none (no result: H69AR growth 86K, Lung fibro prol, HUVEC inhibit)
COc1cc(/C=C/C(=O)c2ccc(C)cc2)ccc1OCC#N	HCT116 PTEN-null 2.0, bCat KO growth 5.6 (no result: H69AR growth 86K, Lung fibro prol, HUVEC inhibit)
CCOC(=O)C1CCN(c2ncnc3c2[nH]c2cccc(OC)c23)CC1	H69AR growth 86K 23
CC(C)(C)/C(O)=C/c1nc2ccccc2[nH]c1=O	none (no result: H69AR growth 86K, Lung fibro prol, HUVEC inhibit)
Cc1ccc(-c2cc(-c3ccc(C)o3)nc(N)c2C#N)cc1	H69AR growth 86K 37
COc1ccccc1C1C=C(c2ccc(C)cc2)Nc2nnnn21 (centres undefined)	H69AR growth 86K 18.5
